Experimental data: ChEMBL document CHEMBL1137758, “Biphenyl C-cyclopropylalkylamides: New scaffolds for targeting estrogen receptor beta” (Bioorg Med Chem Lett, 2009)
pIC50: −log10 of the molar value. The source made the active and inactive calls. No cut-off for these calls is given here.

How the values were obtained:
MCF7 [1] = experiment: Cytotoxicity against estradiol-stimulated human MCF7 cells expressing ERalpha and ERbeta at 25 uM after 6 days by MTS assay; assay type: functional, cell-based
Outline: (§1)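 MCF-7 cells (an earlier passage expressing ERα and ERβ, or the later-passage ATCC variant expressing only ERα) were seeded at 4×10^3 cells/well in phenol red-free RPMI-1640 with 10% charcoal-dextran stripped FBS and left to adhere overnight. […] MTS/PMS read-out was A490 minus A630 after 2 h. Day-0 cells were set to 0% growth and E2-stimulated day-6 growth to 100%.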

MCF7 [2] = experiment: Cytotoxicity against estradiol-stimulated human MCF7 cells expressing ERalpha at 25 uM after 6 days by MTS assay; assay type: functional, cell-based; outline: as §1
MDA-MB-231 [3] = experiment: Cytotoxicity against estrogen receptor deficient human MDA-MB-231 cells at 25 uM after 72 hrs by MTS assay; assay type: functional, cell-based
Outline: (§2)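 Cells were plated at 1×10^3 cells/well in phenol red-free RPMI-1640 with 10% FBS and left to adhere 72 h. Agents were given over 3.2 nM to 50 µM for 72 h. Cell density was read by MTS dye reduction, A490 with A630 background subtracted.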

MDA-MB-231 [4] = experiment: Growth inhibition of estrogen receptor deficient human MDA-MB-231 cells at 3.2 nM to 50 uM after 72 hrs by MTS assay; assay type: functional, cell-based; outline: as §2
Estrogen receptor = biological target: T1, Estrogen receptor (Homo sapiens, UniProt P03372); experiment: Displacement of fluorescein-labeled estradiol from human recombinant ERalpha by fluorescence polarization assay; settings: for pIC50: read-out: IC50
T1 sequence (P03372 whole entry): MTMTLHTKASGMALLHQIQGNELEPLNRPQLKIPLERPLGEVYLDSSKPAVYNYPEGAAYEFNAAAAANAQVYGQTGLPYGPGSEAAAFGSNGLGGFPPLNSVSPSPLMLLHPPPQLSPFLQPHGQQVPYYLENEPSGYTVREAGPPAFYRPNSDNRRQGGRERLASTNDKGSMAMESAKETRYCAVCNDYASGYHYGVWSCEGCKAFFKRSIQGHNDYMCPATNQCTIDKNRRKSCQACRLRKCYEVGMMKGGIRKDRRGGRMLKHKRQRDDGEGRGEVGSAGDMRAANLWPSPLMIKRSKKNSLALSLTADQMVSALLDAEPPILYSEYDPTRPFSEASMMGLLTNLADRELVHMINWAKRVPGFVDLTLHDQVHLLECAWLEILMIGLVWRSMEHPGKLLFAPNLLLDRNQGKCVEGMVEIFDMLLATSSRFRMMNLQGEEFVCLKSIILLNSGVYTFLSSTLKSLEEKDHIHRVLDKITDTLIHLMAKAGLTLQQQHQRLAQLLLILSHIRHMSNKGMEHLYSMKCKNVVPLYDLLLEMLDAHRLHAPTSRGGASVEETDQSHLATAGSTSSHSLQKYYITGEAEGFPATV

Estrogen receptor beta [5] = biological target: T2, Estrogen receptor beta (Homo sapiens, UniProt Q92731); experiment: Displacement of fluorescein-labeled estradiol from human recombinant ERbeta by fluorescence polarization assay
Outline: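 ER (15 nM) was incubated with Fluormone ES2 (1 nM) and serially diluted compound in DMSO (1% v/v) in duplicate. Polarization was read after 2 h (ex 485/em 530 nm). […] Values are means of three experiments.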

MCF7 [6] = experiment: cells; settings: Homo sapiens, MCF7, 144 h
MCF7 [7] = experiment: cells; settings: Homo sapiens, MCF7, 144 h; remark: listed apart in the source
[8] = biological target: T3, Estrogen receptor (Homo sapiens) (UniProt P03372); experiment: Displacement of fluorescein-labeled estradiol from human recombinant ERalpha at 0.2 uM by fluorescence polarization assay
T3 sequence (whole entry): T1 sequence (P03372 whole entry)

[9] = biological target: T3, Estrogen receptor (Homo sapiens); experiment: Displacement of fluorescein-labeled estradiol from human recombinant ERalpha at 1 uM by fluorescence polarization assay
[10] = biological target: T3, Estrogen receptor (Homo sapiens); experiment: Displacement of fluorescein-labeled estradiol from human recombinant ERalpha at 5 uM by fluorescence polarization assay
Estrogen receptor beta [11] = biological target: T2, Estrogen receptor beta; experiment: Displacement of fluorescein-labeled estradiol from human recombinant ERbeta at 5 uM by fluorescence polarization assay
Estrogen receptor beta [12] = biological target: T2, Estrogen receptor beta; experiment: Displacement of fluorescein-labeled estradiol from human recombinant ERbeta at 0.2 uM by fluorescence polarization assay
Estrogen receptor beta [13] = biological target: T2, Estrogen receptor beta; experiment: Displacement of fluorescein-labeled estradiol from human recombinant ERbeta at 1 uM by fluorescence polarization assay
[14] = Selectivity for ERalpha over ERbeta
[15] = Selectivity for ERbeta over ERalpha

T2 sequence (Q92731 whole entry): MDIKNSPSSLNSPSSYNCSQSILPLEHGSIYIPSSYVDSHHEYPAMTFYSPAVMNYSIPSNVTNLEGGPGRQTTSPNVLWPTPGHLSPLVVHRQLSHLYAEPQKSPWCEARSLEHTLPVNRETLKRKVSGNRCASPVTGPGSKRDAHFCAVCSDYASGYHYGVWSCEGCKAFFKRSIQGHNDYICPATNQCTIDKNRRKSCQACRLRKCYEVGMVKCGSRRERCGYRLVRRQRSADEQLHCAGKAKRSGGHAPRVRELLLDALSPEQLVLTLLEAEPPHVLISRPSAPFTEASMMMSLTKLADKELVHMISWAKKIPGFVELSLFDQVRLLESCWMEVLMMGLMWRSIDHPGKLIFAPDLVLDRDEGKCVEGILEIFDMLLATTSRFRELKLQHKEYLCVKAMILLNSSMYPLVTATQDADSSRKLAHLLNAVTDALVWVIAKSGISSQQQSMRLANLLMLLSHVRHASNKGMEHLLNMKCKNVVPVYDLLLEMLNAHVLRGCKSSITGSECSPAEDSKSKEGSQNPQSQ

Row | Structure (SMILES) | Activity [8] | Activity [9] | Activity [10] | Activity (Estrogen receptor beta [11]) | Activity (Estrogen receptor beta [12]) | Activity (Estrogen receptor beta [13]) | other results
1 | CCCC[C@@H]1C[C@H]1[C@@H](N)c1ccc(-c2ccc(O)cc2)cc1F.Cl (relative stereo) |  |  |  |  |  |  | Activity (MCF7 [1]): Active; Activity (MCF7 [2]): Active; Activity (MDA-MB-231 [3]): Active; growth inhibition (GI) (MDA-MB-231 [4]): inactive; IC50 (Estrogen receptor): Not Active; pIC50 (Estrogen receptor beta [5]): 4.82; GI50 (MCF7 [6]): 1200 nM; GI50 (MCF7 [7]): 51700 nM
2 | O=C(c1ccc(OCCN2CCCCC2)cc1)c1c(-c2ccc(O)cc2)sc2cc(O)ccc12 |  |  |  |  |  |  | Activity (MCF7 [1]): Active; Activity (MCF7 [2]): Active; Activity (MDA-MB-231 [3]): Active; growth inhibition (GI) (MDA-MB-231 [4]): inactive
3 | CCCC[C@@H]1C[C@H]1[C@@H](NC(=O)c1ccco1)c1ccccc1 | 63% | 65% | 91% | 20% | 8% | 7% | 
4 | CCCc1c(-c2ccc(O)cc2)nn(-c2ccc(O)cc2)c1-c1ccc(O)cc1 |  |  |  |  |  |  | fold change (FC) [14]: 410
5 | CCCC[C@@H]1C[C@H]1[C@@H](NC(=O)c1cccs1)c1ccc(-c2ccccc2)cc1 | 58% | 54% | 37% | 5% | -1% | 8% | 
6 | CCCC[C@@H]1C[C@H]1[C@@H](NC(=O)c1ccccc1)c1ccc(-c2ccc(O)cc2)cc1F (relative stereo) |  |  |  |  |  |  | Activity (MCF7 [1]): Active; Activity (MCF7 [2]): Active; Activity (MDA-MB-231 [3]): Active; growth inhibition (GI) (MDA-MB-231 [4]): inactive; pIC50 (Estrogen receptor): < 4.00; pIC50 (Estrogen receptor beta [5]): 5.69; GI50 (MCF7 [6]): 4100 nM
7 | CCC[C@@H]1C[C@@]1(CCC)[C@@H](NC(=O)Cc1ccccc1)c1ccc(-c2ccccc2)cc1 | 7% | 17% | -6% | -5% | -8% | -6% | 
8 | Cc1cc(-c2ccc(O)c(F)c2)ccc1/C=N/O |  |  |  |  |  |  | fold change (FC) [15]: 43
9 | CCC[C@@H]1C[C@@]1(CCC)[C@@H](NS(=O)(=O)c1cccc2cccnc12)c1ccc(-c2ccccc2)cc1 | 58% | 70% | 88% | 29% | 15% | 17% | 
10 | CCCC[C@@H]1C[C@H]1C(NC(=O)c1ccco1)c1ccc(C(=O)OC)cc1 (single isomer, unassigned) | 64% | 84% | 89% | 15% | 8% | 2% | 
11 | CCCC[C@@H]1C[C@@]1(C)[C@@H](NS(=O)(=O)c1cccc2cccnc12)c1ccc(-c2ccccc2)cc1 | 52% | 52% | 41% | 2% | -5% | -4% | 
12 | O/N=C/c1ccc(-c2ccc(O)cc2)cc1F |  |  |  |  |  |  | fold change (FC) [15]: 11; pIC50 (Estrogen receptor): 6.10; pIC50 (Estrogen receptor beta [5]): 7.49
13 | CCCC[C@@H]1C[C@H]1[C@@H](NC(=O)c1ccccc1)c1ccc(C(=O)OC)cc1 | 54% | 54% | 75% | 6% | -3% | -2% | 
14 | C=C(CCCC)[C@@H](NC(=O)c1ccccc1)c1ccccc1 | 58% | 70% | 67% | 9% | 2% | 3% | 
15 | C=C(CCCC)[C@@H](NC(=O)C(C)(C)C)c1ccccc1 | -67% | 13% | 13% | -4% | -10% | -12% | 
16 | CCCC[C@@H]1C[C@H]1[C@@H](NC(=O)c1ccco1)c1ccc(-c2ccccc2)cc1 | 58% | 57% | 54% | 13% | -2% | 0% | 
17 | CCC/C=C(\CCC)[C@@H](NP(=O)(c1ccccc1)c1ccccc1)c1ccccc1 | 47% | 25% | 72% | 14% | 6% | 9% | 

Continued, in another order:

Row | Activity [8] | Activity [9] | Activity [10] | Activity (Estrogen receptor beta [11]) | Activity (Estrogen receptor beta [12]) | Activity (Estrogen receptor beta [13]) | Structure (SMILES) | other results
18 | 6% | 15% | 57% | 22% | 0% | 2% | CCCC[C@@H]1C[C@H]1[C@@H](NC(=O)c1ccco1)c1ccc(C(F)(F)F)cc1 | 
19 | 47% | 74% | 90% | 30% | -1% | 10% | CCC/C=C(\CCC)[C@@H](NS(=O)(=O)c1ccc(C(F)(F)F)cc1)c1ccccc1 | 
20 | 48% | 39% | 56% | 17% | -3% | -4% | CCC/C=C(\CCC)[C@@H](NS(C)(=O)=O)c1ccccc1 | 
21 | 46% | 11% | -77% | -25% | 19% | -10% | CCC/C=C(\CCC)[C@@H](NP(=O)(c1ccccc1)c1ccccc1)c1ccc(-c2ccccc2)cc1 | 
22 | 21% | 24% | 37% | 5% | -9% | -7% | C=C(CCCC)[C@@H](NC(=O)c1ccc(C(=O)OC)cc1)c1ccccc1 | 
23 | -61% | 21% | 27% | 3% | -8% | -7% | C=C(CCCC)[C@@H](NC(=O)c1ccc(C(F)(F)F)cc1)c1ccccc1 | 
24 | 27% | 42% | 63% | 10% | 1% | -4% | CCC/C=C(\CCC)[C@@H](NC(=O)C(C)(C)C)c1ccc(C(=O)OC)cc1 | 
25 | 63% | 86% | 90% | 43% | 15% | 29% | CCC/C=C(\CCC)[C@@H](NS(=O)(=O)c1ccc(C(F)(F)F)cc1)c1ccc(C(=O)OC)cc1 | 
26 | 0% | 52% | 78% | 11% | 1% | 28% | CCC/C=C(\CCC)[C@@H](NC(=O)c1ccccc1)c1ccc(C(=O)OC)cc1 | 
